From publication PMC3529145 (Bioconjugate chemistry, 2012)
No end group written: not given here.

Experiments:
Format in all cases: in vivo, mouse
LNCaP tumor = test: Small-animal PET imaging, LNCaP tumor xenograft; conditions: for radioactivity accumulation in LNCaP tumor (PET): PET ROI analysis, i.v. tail vein, dual tumor bearing mice n = 4
Summary of the method: (§1)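 Male athymic nude mice carried LNCaP (right shoulder, implanted 14 days earlier) and PC-3 (left shoulder) xenografts, each 100–200 mm3 (n = 4). Dosing was by tail vein: 160–170 μCi of labelled peptide in 200 μL 3% EtOH/saline, or 260 μCi of control peptide in 200 μL PBS. Static 15-min microPET scans were taken at 2 and 4 h under isoflurane. Decay-corrected ROI values were expressed as %ID/g by phantom calibration.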

PC-3 tumor = test: Small-animal PET imaging, PC-3 tumor xenograft; conditions: PET ROI analysis, i.v. tail vein, dual tumor bearing mice n = 4
Summary of the method: as §1

LNCaP tumors = test: Postmortem biodistribution, LNCaP tumor uptake and tumor-to-tissue ratios; conditions: for LNCaP Tumor/kidney ratio: biodistribution

Row | Substance | radioactivity accumulation in LNCaP tumor (PET) (LNCaP tumor; 2 h p.i.) [%ID/g] | radioactivity accumulation in LNCaP tumor (PET) (LNCaP tumor; 4 h p.i.) [%ID/g] | radioactivity accumulation in PC-3 tumor (PET) (PC-3 tumor; 2 h p.i.) [%ID/g] | radioactivity accumulation in PC-3 tumor (PET) (PC-3 tumor; 4 h p.i.) [%ID/g] | LNCaP Tumor/kidney ratio (LNCaP tumors; 2 h p.i.) | LNCaP Tumor/kidney ratio (LNCaP tumors; 4 h p.i.) | LNCaP Tumor/liver ratio (LNCaP tumors; mouse, in vivo) | tumor accumulation observed by PET (in words) (LNCaP tumor; PET images of mice bearing LNCaP and PC-3 tumors, negative control) | LNCaP Tumor/blood ratio (LNCaP tumors; mouse, in vivo) | LNCaP Tumor/muscle ratio (LNCaP tumors; mouse, in vivo)
1 | ACEQNPIYWARYADWLFTTPLLLLDLALLVDADEGTG-CO2H [[^18F]-4a] | 8.3 ± 1.5 | 8.5 ± 1.3 | 4.2 ± 0.4 | 5.4 ± 0.5 | 0.3 | 0.3 | 0.2 | – | – | –
2 | ACEQNPIYWARYAKWLFTTPLLLLKLALLVDADEGTG-OH [[^18F]-5] | – | – | – | – | 0.4 | – | 0.2 | lack of any tumor accumulation | 0.1 | 0.4
